Results on 6 compounds are retold here after ChEMBL document CHEMBL4371057, “Hydroxamic Acid Inhibitors Provide Cross-Species Inhibition of Plasmodium M1 and M17 Aminopeptidases” (J Med Chem, 2019).

The target in data set [1] is 72 kDa type IV collagenase (Homo sapiens, UniProt P08253). In words: Inhibition of MMP2 (unknown origin) preincubated for 1 hr followed by (QF)-24 substrate addition measured at 1 min time interval for 1 hr by fluorescence assay.
The target in data set [2] is Neutrophil collagenase (Homo sapiens) (UniProt P22894). Kind of data set: Inhibition of MMP8 (unknown origin) preincubated for 1 hr followed by (QF)-24 substrate addition measured at 1 min time interval for 1 hr by fluorescence assay. An outline of the steps:
(§1)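 MMPs were activated with 1 mM 4-aminophenylmercuric acetate (50 mM HEPES, 150 mM NaCl, 5 mM CaCl2, pH 7.0, 1 h, rt). 1 μM QF24 was added at 37 °C and read at 320/405 nm every minute for 1 h. IC50 from a four-parameter Hill fit; three independent experiments.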

Data set [3] deals with T1, Matrilysin (Homo sapiens) (UniProt P09237).
T1 sequence (whole entry): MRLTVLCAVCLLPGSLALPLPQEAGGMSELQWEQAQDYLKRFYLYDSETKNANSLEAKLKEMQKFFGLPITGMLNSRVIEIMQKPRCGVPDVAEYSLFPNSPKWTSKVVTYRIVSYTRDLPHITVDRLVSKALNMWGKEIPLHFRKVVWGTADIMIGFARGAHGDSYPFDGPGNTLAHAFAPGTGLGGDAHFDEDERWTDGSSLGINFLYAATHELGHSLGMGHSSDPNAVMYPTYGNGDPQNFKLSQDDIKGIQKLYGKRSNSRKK
In words: Inhibition of MMP7 (unknown origin) preincubated for 1 hr followed by (QF)-24 substrate addition measured at 1 min time interval for 1 hr by fluorescence assay. An outline of the steps:
as §1

Data set [4] concerns the target Matrix metalloproteinase-9 (Homo sapiens, UniProt P14780). Kind of data set: Inhibition of MMP9 (unknown origin) preincubated for 1 hr followed by (QF)-24 substrate addition measured at 1 min time interval for 1 hr by fluorescence assay.
Data set [5] in a line: Inhibition of Plasmodium falciparum C-terminal His6-tagged M1 aminopeptidase (195 to 1085 residues) expressed in Escherichia coli BL21(DE3) preincubated for 20 mins followed by L-leucine-7-amido-4-methylcoumarin addition by Morrison equation analysis. An outline of the steps:
(§2)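 Recombinant enzymes (Ni-NTA then size exclusion) were preincubated 20 min with inhibitor in 100 mM Tris-HCl pH 8.0, with 2 mM CoCl2 for Pf-M17 and 1 mM for Pv-M17. Leu-AMC substrate: 20 μM (Pf-M1), 40 μM (Pv-M1), 10 μM (both M17). Read at 37 °C, 355/460 nm, to steady-state velocity. Ki from a Morrison tight-binding fit; biological triplicate from three protein preparations.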

Data set [6] is described as follows: Inhibition of Plasmodium falciparum C-terminal His6-tagged M17 aminopeptidase (85 to 605 residues) expressed in Escherichia coli BL21(DE3) preincubated for 20 mins followed by L-leucine-7-amido-4-methylcoumarin addition by Morrison equation analysis. An outline of the steps: as §2
The nature of data set [7]: Growth inhibition of HEK293 cells at 10 uM after 72 hrs by resazurin dye based assay relative to control. The following applies: human, read-out: GI. The data set is classed as cell-based. An outline of the steps: (§3)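 HEK293 cells kept in DMEM with 10% FBS. Exposed to compounds for 72 h at 37 °C, 5% CO2, using the same dilution scheme as the parasite assay (top 40 μM). Medium then replaced with 44 μM resazurin, and fluorescence (530/595 nm) read after 5–6 h.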

A short description of data set [8]: Inhibition of Plasmodium vivax C-terminal His6-tagged M17 aminopeptidase (203 to 621 residues) expressed in Escherichia coli BL21(DE3) preincubated for 20 mins followed by L-leucine-7-amido-4-methylcoumarin addition by Morrison equation analysis. An outline of the steps:
as §2

Data set [9] in a line: Growth inhibition of HEK293 cells at 40 uM after 72 hrs by resazurin dye based assay relative to control. The data set is classed as cell-based. As to conditions: human, read-out: GI. An outline of the steps: as §3
In data set [10] the test system is Plasmodium falciparum. Kind of data set: Antimalarial activity against Plasmodium falciparum 3D7 after 72 hrs by DAPI staining-based confocal imaging analysis. The data set is classed as functional, organism-based. As to conditions: 3D7, 72 h. An outline of the steps:
(§4)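 Exposed to a 16-point dose series (40 μM to 0.4 nM final, 0.4% DMSO) for 72 h at 37 °C in 90% N2/5% CO2/5% O2. DAPI-stained and imaged confocally. Two biological replicates, each with two technical repeats.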

The nature of data set [11]: Selectivity ratio of Ki for Plasmodium falciparum C-terminal His6-tagged M1 aminopeptidase (195 to 1085 residues) expressed in Escherichia coli BL21(DE3) to Ki for Plasmodium vivax C-terminal His6-tagged M1 aminopeptidase (195 to 1097 residues) expressed in Escherichia coli BL21(DE3).
For data set [12], the system named is Plasmodium falciparum. Kind of data set: Reversible inhibition of Plasmodium falciparum C-terminal His6-tagged M17 aminopeptidase (85 to 605 residues) expressed in Escherichia coli BL21(DE3) assessed as enzyme activity recovery at 150 uM preincubated followed by compound washout for 7 hrs and subsequent L-leucine-7-amido-4-methylcoumarin substrate addition by fluorescence assay relative to control. Details: scale not given: the % may be the effect or the level left. An outline of the steps: (§5)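 Pf-M17 (20 μM) was incubated overnight at 4 °C with 150 μM compound, 150 μM bestatin, 2 mM EDTA, or buffer (50 mM HEPES pH 8, 300 mM NaCl). It was then washed by repeated 10-fold concentration/dilution for up to 7 h, incubated 10 min in 1 mM MnCl2, 100 mM Tris pH 8.0, given 25 μM Leu-AMC (final), and fluorescence followed for 30 min.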

For data set [13], the system named is Plasmodium falciparum. Kind of data set: Antimalarial activity against Plasmodium falciparum Dd2 after 72 hrs by DAPI staining-based confocal imaging analysis. The class given is functional, organism-based. The following applies: Plasmodium falciparum, Dd2, 72 h; read-out: IC50. An outline of the steps: as §4
Data set [14] in a line: Selectivity index, ratio of CC50 for HEK293 cells to IC50 for Plasmodium falciparum 3D7. The class given is toxicity. As to conditions: human, read-out: Ratio CC50/IC50.
A short description of data set [15]: Inhibition of Plasmodium vivax C-terminal His6-tagged M1 aminopeptidase (195 to 1097 residues) expressed in Escherichia coli BL21(DE3) preincubated for 20 mins followed by L-leucine-7-amido-4-methylcoumarin addition by Morrison equation analysis. An outline of the steps: as §2
In data set [16] the test system is Plasmodium falciparum. Kind of data set: Reversible inhibition of Plasmodium falciparum C-terminal His6-tagged M17 aminopeptidase (85 to 605 residues) expressed in Escherichia coli BL21(DE3) assessed as enzyme activity recovery at 150 uM preincubated followed by compound washout for 5 hrs and subsequent L-leucine-7-amido-4-methylcoumarin substrate addition by fluorescence assay. An outline of the steps:
as §5

Data set [17] concerns Plasmodium falciparum. The following applies: 2 mM.
In data set [18] the test system is Insulin-regulated aminopeptidase (Homo sapiens). In words: Inhibition of human IRAP at <200 uM preincubated for 10 mins followed by L-leucine-7-amido-4-methylcoumarin addition by fluorescence assay.
Data set [19] addresses Aminopeptidase N (Homo sapiens, UniProt P15144). Kind of data set: Inhibition of human APN expressed in HEK293 cells preincubated for 10 mins followed by L-leucine-7-amido-4-methylcoumarin addition by fluorescence assay.
The nature of data set [20]: Cytotoxicity against HEK293 cells after 72 hrs by resazurin dye based assay. The data set is classed as cell-based. The following applies: human. An outline of the steps:
as §3

Active and inactive are the calls of the source. No cut-off for these calls is given here.

Chain of Neutrophil collagenase (Homo sapiens) (P22894 101-467 limits assumed): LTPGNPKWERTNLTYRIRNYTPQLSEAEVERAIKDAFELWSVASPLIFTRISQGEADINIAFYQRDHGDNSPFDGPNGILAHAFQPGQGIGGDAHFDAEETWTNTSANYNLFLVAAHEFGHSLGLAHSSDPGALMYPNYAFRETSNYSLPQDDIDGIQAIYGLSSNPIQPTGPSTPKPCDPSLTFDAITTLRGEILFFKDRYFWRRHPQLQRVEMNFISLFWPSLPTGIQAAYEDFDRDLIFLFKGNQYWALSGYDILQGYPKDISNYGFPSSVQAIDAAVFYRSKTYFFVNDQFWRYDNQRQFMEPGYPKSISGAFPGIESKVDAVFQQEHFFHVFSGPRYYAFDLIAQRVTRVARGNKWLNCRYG
Chain of Matrix metalloproteinase-9 (P14780 whole entry, the tested form may be a part): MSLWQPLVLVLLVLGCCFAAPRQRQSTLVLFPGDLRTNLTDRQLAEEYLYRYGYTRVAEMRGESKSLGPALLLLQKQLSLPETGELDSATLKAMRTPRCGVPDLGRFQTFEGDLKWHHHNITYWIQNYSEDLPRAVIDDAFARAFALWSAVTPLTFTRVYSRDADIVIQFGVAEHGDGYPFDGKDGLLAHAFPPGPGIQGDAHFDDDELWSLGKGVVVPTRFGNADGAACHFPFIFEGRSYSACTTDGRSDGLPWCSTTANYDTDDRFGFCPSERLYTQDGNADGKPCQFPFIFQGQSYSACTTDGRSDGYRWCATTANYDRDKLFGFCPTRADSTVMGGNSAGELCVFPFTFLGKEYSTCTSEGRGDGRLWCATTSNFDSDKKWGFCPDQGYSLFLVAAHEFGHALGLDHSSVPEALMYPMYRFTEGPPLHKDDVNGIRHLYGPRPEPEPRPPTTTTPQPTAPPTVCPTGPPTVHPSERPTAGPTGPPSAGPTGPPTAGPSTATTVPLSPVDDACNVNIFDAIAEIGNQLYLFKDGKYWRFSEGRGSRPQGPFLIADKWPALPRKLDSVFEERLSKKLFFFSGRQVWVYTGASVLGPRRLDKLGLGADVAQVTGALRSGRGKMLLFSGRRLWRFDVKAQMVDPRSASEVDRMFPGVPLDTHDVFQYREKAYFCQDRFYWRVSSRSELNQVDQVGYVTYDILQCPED
Chain of 72 kDa type IV collagenase (P08253 whole entry): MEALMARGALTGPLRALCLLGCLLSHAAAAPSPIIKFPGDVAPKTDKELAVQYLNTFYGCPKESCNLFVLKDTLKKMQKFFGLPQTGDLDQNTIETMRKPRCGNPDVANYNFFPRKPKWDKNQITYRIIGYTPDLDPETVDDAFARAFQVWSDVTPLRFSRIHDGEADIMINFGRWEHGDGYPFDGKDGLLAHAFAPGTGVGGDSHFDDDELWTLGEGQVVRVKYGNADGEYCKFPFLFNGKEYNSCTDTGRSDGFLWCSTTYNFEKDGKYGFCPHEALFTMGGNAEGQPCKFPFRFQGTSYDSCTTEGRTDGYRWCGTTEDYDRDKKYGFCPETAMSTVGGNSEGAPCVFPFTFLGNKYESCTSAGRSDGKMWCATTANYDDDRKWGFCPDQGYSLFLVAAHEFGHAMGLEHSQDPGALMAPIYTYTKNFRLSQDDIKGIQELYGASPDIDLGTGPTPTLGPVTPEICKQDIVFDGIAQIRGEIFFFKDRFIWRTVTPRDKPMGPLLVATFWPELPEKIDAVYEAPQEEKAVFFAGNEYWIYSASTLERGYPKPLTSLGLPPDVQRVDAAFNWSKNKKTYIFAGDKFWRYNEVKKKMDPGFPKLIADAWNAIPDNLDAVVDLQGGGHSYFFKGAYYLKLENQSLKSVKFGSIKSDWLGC
Chain of Aminopeptidase N (P15144 whole entry): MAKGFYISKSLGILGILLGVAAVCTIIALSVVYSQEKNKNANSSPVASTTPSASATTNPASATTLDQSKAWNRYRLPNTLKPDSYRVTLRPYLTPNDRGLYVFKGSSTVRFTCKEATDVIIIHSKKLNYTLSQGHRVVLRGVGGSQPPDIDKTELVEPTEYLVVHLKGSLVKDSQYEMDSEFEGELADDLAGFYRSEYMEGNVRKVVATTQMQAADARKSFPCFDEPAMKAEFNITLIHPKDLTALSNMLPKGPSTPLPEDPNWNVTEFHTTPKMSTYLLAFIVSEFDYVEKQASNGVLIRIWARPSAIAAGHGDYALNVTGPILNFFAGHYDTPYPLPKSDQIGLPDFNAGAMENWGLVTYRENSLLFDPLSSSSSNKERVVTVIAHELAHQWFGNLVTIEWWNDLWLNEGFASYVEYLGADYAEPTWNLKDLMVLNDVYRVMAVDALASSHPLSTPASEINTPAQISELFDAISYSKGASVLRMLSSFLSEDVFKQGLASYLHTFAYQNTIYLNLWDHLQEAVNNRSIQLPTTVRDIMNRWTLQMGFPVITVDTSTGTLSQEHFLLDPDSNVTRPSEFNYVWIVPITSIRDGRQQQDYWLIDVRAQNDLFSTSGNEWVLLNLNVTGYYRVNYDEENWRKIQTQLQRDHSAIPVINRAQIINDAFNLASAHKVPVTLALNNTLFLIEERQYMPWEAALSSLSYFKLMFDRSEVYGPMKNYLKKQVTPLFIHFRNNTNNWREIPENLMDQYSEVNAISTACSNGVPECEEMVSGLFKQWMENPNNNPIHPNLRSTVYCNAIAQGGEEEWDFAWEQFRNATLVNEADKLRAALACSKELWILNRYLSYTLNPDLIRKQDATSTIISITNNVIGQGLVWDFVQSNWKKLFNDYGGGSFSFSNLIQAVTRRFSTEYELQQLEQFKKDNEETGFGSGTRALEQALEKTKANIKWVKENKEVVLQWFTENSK

For the compound `CC(C)C[C@@H](C(=O)N[C@H](C(=O)OC1CCCC1)c1ccccc1)C(O)C(=O)NO` (some centres not stated), the 50% inhibitory concentration (IC50) in [1] is 0.19 µM; in [4] it was 1.5 µM. In addition, the inhibition entry in data set [2] and in [3] was “Active” each time.

For `CNC(=O)[C@@H](NC(=O)[C@H](CC(C)C)[C@H](O)C(=O)NO)C(C)(C)C`, the inhibition entry in data set [2] and in [3] was “Active” each time.

On to `O=C(NO)C(NC(=O)C12CC3CC(CC(C3)C1)C2)c1ccc(-c2cc(F)c(F)c(F)c2)cc1` (configuration not stated), for which the inhibition constant Ki in data set [5] was 0.137 µM; in data set [6], 0.0289 µM; in data set [8] it was 0.0186 µM; in data set [15], 0.122 µM. Besides, in data set [7], the inhibition at 72 h, 10 µM turned out to be 2.1%. Further, the inhibition at 72 h, 40 µM in data set [9] worked out at 42.9%. Besides, the concentration for half-maximal inhibition (IC50) in data set [10] was determined as 0.357 µM; in data set [13] it was 0.313 µM. In addition, the Ratio Ki in data set [11] stood at 1.1. Also, in data set [12], the Activity came to 20%. The selectivity ratio in data set [14] was at least 56. Also, the inhibition entry in [16] was “Active”.

Turning to `CC(C)C[C@H](NC(=O)[C@@H](O)[C@H](N)Cc1ccccc1)C(=O)O`, the inhibition result in data set [16] was “Active”.

`O=C(O)CN(CCN(CC(=O)O)CC(=O)O)CC(=O)O`: the inhibition entry in data set [17] is “Active”.

In the case of `CC(C)(C)CC(=O)NC(C(=O)NO)c1ccc(-c2cc(F)c(F)c(F)c2)cc1` (configuration not stated), the Ki in [5] was determined as 0.269 µM; in [6], 0.101 µM; in data set [8] it was 0.0036 µM; in [19] it was 0.3 µM; in data set [15], 0.00639 µM. Also, the inhibition at 72 h, 10 µM in data set [7] turned out to be 4.8%. Also, the inhibition result in [18] was “inactive”. The concentration for half-maximal inhibition (IC50) in data set [1] is 17 µM; in [10], 0.0146 µM; in data set [13], 0.0138 µM; in data set [4], above 1000 µM. Besides, the inhibition at 72 h, 40 µM in data set [9] was determined as 98.4%. Besides, the Ratio Ki in data set [11] was found to be 42.1. The inhibition entry in [2] and in data set [3] was “Active” throughout. Also, the selectivity ratio in data set [14] was at least 1370. The compound also returned a 50% cytotoxic concentration (CC50) at 72 h in [20] of at least 20 µM.
